High-throughput results from PubChem.
NR3A LBD binder: modulators (binders) of human NR3A ligand-binding domain | 340,000 tested, 2.5% active | NR3A LBD differential scanning fluorimetry, Tm shift; 0% = protein alone, 100% = glycine-bound protein | Tm shift relative to glycine control, % at 25 µM | AID 1259313;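 active means melting temperature shift of at least 10% of the positive control shift, at one fixed dose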
EBI2 antag: blocks human EBI2 receptor beta-arrestin signaling; 360,000 tested, 0.81% active; AID 651636; EBI2 beta-arrestin recruitment, luminescence, 7a,25-OHC stimulated; P32249; inhibition, % at 5 µM; in the data active means inhibition above about 38%;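 further: enzyme fragment complementation signal reports receptor beta-arrestin coupling in cells; 0% = agonist plus DMSO wells and 100% = wells without agonist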
MPTP block: inhibitors of mitochondrial permeability transition pore | isolated mouse mitochondria, Ca2+ swelling absorbance, 30 min | inhibition, % at 10 µM | 360,000 tested, 1.4% active | AID 602449;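 active means inhibition of 50% or more, scaled per plate between neutral and stimulator controls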;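 further: 0% = DMSO wells given calcium and 100% = 1 mM EGTA wells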
SENP1 inh: inhibitors of human SENP1 SUMO protease catalytic domain | Q9P0U3 | 360,000 tested, 0.21% active | recombinant SENP1 catalytic domain, CyPet-SUMO1-YPet FRET cleavage | inhibition, % at 10 µM | AID 624204;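 active means inhibition at least 30% at 10 µM, raw YFP signal under a set limit, fluorescence ratio 0.5 to 1.5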;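 further: 0% = enzyme with DMSO and 100% = no enzyme wells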
Target sequence (Q9P0U3 419-644 limits assumed): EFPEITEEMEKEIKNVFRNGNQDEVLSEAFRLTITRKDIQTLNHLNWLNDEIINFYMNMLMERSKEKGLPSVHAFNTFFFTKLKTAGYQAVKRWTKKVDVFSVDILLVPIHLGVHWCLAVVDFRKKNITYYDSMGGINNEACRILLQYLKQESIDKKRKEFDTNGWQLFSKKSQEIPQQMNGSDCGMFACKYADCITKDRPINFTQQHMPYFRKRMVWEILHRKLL
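System: Recombinant human SENP1 catalytic domain, His6-tagged | Incubation: Enzyme reaction for 50 min at room temperature, dark | Medium: Tris pH 8 with BME, BSA, NP40 and catalase | Also added: 25 nM SUMO1 FRET substrate | Compound: 10 µM single point, 0.5% DMSO | Measured by: FRET fluorescence in CFP and YFP emission channels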
EBI2 antag conf: EBI2 (human) antagonism, single concentration confirmation. shares compounds with EBI2 antag. EBI2 beta-arrestin luminescence, 7a,25-OHC antagonism. inhibition, % at 5 µM. 2,400 tested, 29% active. AID 651997;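 active means inhibition of at least 50%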
EBI2 ag: activates EBI2, counter-screen for EBI2 antagonists | shares compounds with EBI2 antag | EBI2-expressing cells, agonist mode, luminescence, 60 min; 0% vehicle, 100% 7α,25-dihydroxycholesterol control | activation, % at 5 µM | 2,400 tested, under 10 active | AID 652000;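 active means activation of at least 50%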
bGal cs: inhibits E. coli beta-galactosidase, counter-screen for EBI2 antagonists. AID 652176. purified beta-galactosidase, luminescent Galacton Star, 15 min. 2,400 tested, 1% active. shares compounds with EBI2 antag. inhibition, % at 5 µM;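 active means replicate-average signal at least 3 plate SD below neutral wells, shown as high inhibition, flagging enzyme-inhibiting false positives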;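 further: 0% = DMSO wells with enzyme and 100% = wells lacking enzyme; higher means stronger loss of beta-gal luminescence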
* = called active by the depositor; . = no result shown. Sampled rows, rich in hits. Any-hit rate of the full collection: about 4.4%.

SMILES	NR3A LBD binder	EBI2 antag	MPTP block	SENP1 inh	EBI2 antag conf	EBI2 ag	bGal cs
CCCn1c(N)c(N(CCOC)C(=O)/C=C/c2cccc(Cl)c2)c(=O)[nH]c1=O	0	0	0	1	.	.	.
C=CCN(CC=C)C(=O)COC(=O)c1ccc(Sc2ncn[nH]2)c([N+](=O)[O-])c1	1	0	-1	3	.	.	.
O=C(NCc1ccc2c(c1)OCO2)c1cc([N+](=O)[O-])ccc1N1CCCCC1	-3	83*	2	-2	62*	-2	-14
COc1ccc([C@H]2CC(=O)C=C(c3ccccc3)C2)cc1	-1	41*	0	0	32	-2	-1
COc1cccc(CC(=O)Nc2cccc3ccccc23)c1	1	5	-1	0	.	.	.
Cc1ccc(/C=N/NC(=O)CN2CCN(S(=O)(=O)c3ccc(Br)cc3)CC2)s1	-4	69*	3	3	52*	0	5
OC(c1ccc(F)c(F)c1)c1nc(-c2cccc(F)c2)cs1 (centres undefined)	.	8	2	4	.	.	.
COc1ccc(N2CCN(C(=O)COc3ccc(Cl)cc3Cl)CC2)cc1	-1	51*	-3	1	21	-2	-10
Clc1ccc2c(NCc3ccccn3)ccnc2c1	-1	-1	0	-3	.	.	.
O=[N+]([O-])c1ccc2c(c1Nc1ccccc1Cl)=NC1(CCCCC1)N=2	0	63*	6	5	22	0	-12
O=C(COc1ccc(Cl)cc1)N1CCN(c2ccc([N+](=O)[O-])c(N3CCOCC3)c2)CC1	0	85*	0	4	61*	0	9
CCn1c(-c2ccccc2Cl)nn(CC(=O)NCCc2ccccc2)c1=S	1	57*	0	3	31	-1	-6
COc1cc2c(cc1OC)CN(S(=O)(=O)c1cccc(F)c1)CC2	1	-12	-1	-1	.	.	.
O=C(OCC(=O)N1CCCc2ccccc21)c1cnc(Cl)c(Cl)c1	0	43*	1	0	39	0	5
CCOc1ccc(-c2nc(N)ncc2-c2ccc(Cl)cc2)c(O)c1	6	59*	1	-3	26	1	-9
Cc1ccc(-n2c(C)cc(/C=C3/C(=N)N4C(c5ccccc5)=CSC4=NC3=O)c2C)cc1	-5	24	3	-31	.	.	.
CC1(C(=O)Nc2cccc3ncccc23)CCN1C(=O)Cc1ccc(-c2ccccc2)cc1 (centres undefined)	.	69*	0	0	35	-2	-6
CC(C)COc1ccc(CNC(=S)N/N=C/c2ccc([N+](=O)[O-])cc2)cc1	2	1	-2	7	.	.	.
Cc1ccc(N=C2NC(=O)/C(=C/c3cccnc3)S2)cc1C	1	47*	3	-1	34	0	6
CC(=O)Nc1ccc(N=Cc2c(O)c(C(=O)Nc3ccccc3)cc3ccccc23)cc1	8	.	.	.	.	.	.
NC(=O)[C@@H]1CC2(CC(c3cccc(NC(=O)COc4ccc(Cl)cc4)c3)=NO2)CN1C(=O)COc1ccc(Cl)cc1 (some centres undefined)	23*	53*	-2	1	24	-1	-18
Cc1cc(=O)c2ccc(C(F)(F)F)cc2[nH]1	-2	0	1	-10	.	.	.
CNC(=S)N1N=C(c2ccc(C)cc2)CC1c1cc(OC)ccc1OC (centres undefined)	1	-2	-2	1	.	.	.
Cc1ccc(-c2nnc(SCC(=O)NNC(=O)COc3cccc(C)c3)n2C)cc1	-1	45*	0	0	18	2	11
CCCC(=O)n1nc(-c2ccc(Cl)cc2)nc1SC	2	80*	-2	-1	40	1	9
